Data on two molecules can be found in ChEMBL document CHEMBL3421570, “Combinatorial Libraries As a Tool for the Discovery of Novel, Broad-Spectrum Antibacterial Agents Targeting the ESKAPE Pathogens” (J Med Chem, 2015).

Assay [1] concerns Staphylococcus aureus. The experiment in a line: Induction of bacterial cell lysis in methicillin-resistant Staphylococcus aureus assessed as cell recovery at 2% by time kill assay. The class given is functional.
Assay [2] deals with Staphylococcus aureus. As to the kind of experiment: Bactericidal activity against methicillin-resistant Staphylococcus aureus assessed as cell survival recovery at 2% measured after drug wash out after 120 mins by time kill assay. Format: functional. The method in brief: (§1)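 MRSA from stationary phase was regrown 3 h in TSB and seeded at OD600 0.5. […] After 120 min, cells were centrifuged and washed, serially diluted and plated for CFU. Percent recovery is relative to no-drug controls.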

The subject of assay [3] is Staphylococcus aureus. The experiment in a line: Effect on bacterial density of methicillin-resistant Staphylococcus aureus at 200 uM measured over 2 hrs period by time kill assay. Format: functional, organism-based.
The subject of assay [4] is Staphylococcus aureus. As to the kind of experiment: Bactericidal activity against methicillin-resistant Staphylococcus aureus assessed as cell survival recovery at 200 uM measured after drug wash out after 120 mins by time kill assay. The class given is functional. The settings on record: 2 h. The method in brief: as §1

Molecules are shown by their SMILES. Active and inactive are the calls of the source. No cut-off for these calls is given here.

Regarding `CCCCCCCCCCCCOS(=O)(=O)[O-].[Na+]` [SODIUM LAURYL SULFATE], the Activity in the assay on Staphylococcus aureus [1] stood at 52%. Further, in the assay with Staphylococcus aureus [2], the Survival was 0%.

In the case of `C[C@H]1c2cccc(O)c2C(=O)C2=C(O)[C@]3(O)C(=O)C(C(N)=O)=C(O)[C@@H](N(C)C)[C@@H]3[C@@H](O)[C@@H]21` [DOXYCYCLINE], in the assay on Staphylococcus aureus [3], the result was inactive. In addition, the survival at 200 µM with Staphylococcus aureus [4] came out at 92%.
